The record followed here is ChEMBL document CHEMBL1148469, “Structural basis for the synthesis of indirubins as potent and selective inhibitors of glycogen synthase kinase-3 and cyclin-dependent kinases” (J Med Chem, 2004).

In experiment [1] the target is Glycogen synthase kinase-3 alpha/beta (Sus scrofa). As to the kind of experiment: Inhibition of glycogen synthase kinase-3-alpha/beta (GSK-3-alpha/beta) in porcine brain relative to indirubin.
Experiment [2] deals with Cyclin-dependent kinase 5/CDK5 activator 1 (Homo sapiens, UniProt Q00535). As to the kind of experiment: Inhibitory activity against Cyclin-dependent kinase 5-p35nck5a. Format: protein-complex assay. Summed up:
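Recombinant mammalian CDK5 and p25 (truncated p35 activator), each expressed in E. coli as a GST fusion, purified on glutathione-agarose and mixed in equal amounts. IC50 from dose-response curves.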

For experiment [3], the target named is Glycogen synthase kinase-3 alpha/beta (Sus scrofa). As to the kind of experiment: Inhibitory activity against GSK-3-alpha/beta from porcine brain.
Experiment [4] concerns the target Cyclin-dependent kinase 1/cyclin B (Marthasterias glacialis). Nature of the experiment: Inhibitory activity against cyclin dependent kinase 1-cyclinB from starfish (Marthasterias glacialis) oocytes.

What is called IC50 is the concentration needed to halve the response being measured. A high value points to a need for much substance.

Chain of Cyclin-dependent kinase 5/CDK5 activator 1 (Q00535 whole entry, the tested form may be a part): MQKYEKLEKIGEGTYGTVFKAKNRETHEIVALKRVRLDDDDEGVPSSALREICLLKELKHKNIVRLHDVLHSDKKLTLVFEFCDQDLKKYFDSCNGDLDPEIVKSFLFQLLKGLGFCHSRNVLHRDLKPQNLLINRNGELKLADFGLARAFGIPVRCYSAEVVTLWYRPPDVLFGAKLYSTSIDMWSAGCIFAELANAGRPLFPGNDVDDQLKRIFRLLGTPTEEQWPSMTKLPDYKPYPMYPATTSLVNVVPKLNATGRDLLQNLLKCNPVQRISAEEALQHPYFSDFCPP
Chain of Cyclin-dependent kinase 5/CDK5 activator 1 (Q15078 whole entry, further chain, the tested form may be a part): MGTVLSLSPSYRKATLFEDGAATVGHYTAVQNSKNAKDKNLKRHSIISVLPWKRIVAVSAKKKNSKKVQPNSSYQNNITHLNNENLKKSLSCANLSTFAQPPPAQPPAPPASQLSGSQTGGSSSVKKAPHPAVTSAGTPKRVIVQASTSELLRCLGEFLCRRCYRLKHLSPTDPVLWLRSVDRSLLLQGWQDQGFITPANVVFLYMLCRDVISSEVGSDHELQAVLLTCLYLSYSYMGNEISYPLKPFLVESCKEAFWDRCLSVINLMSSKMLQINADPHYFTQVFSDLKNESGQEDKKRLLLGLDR

`Cc1ccc2[nH]c(O)c(C3=Nc4ccccc4C3=O)c2c1` showed an IC50 in experiment [1] of 62 nM.
In turn, `CO/N=C1/C(c2c(O)[nH]c3ccccc23)=Nc2ccccc21` yielded an IC50 in experiment [2] of 400 nM. This lies in the sub-micromolar range.
For `O=C1C(c2c(O)[nH]c3cc(Br)ccc23)=Nc2cc(Br)ccc21`, the figures for the IC50 in experiment [2], in experiment [3] and in experiment [4] were greater than 100000 nM, 4500 nM and greater than 100000 nM, respectively.
In experiment [2], `O=Nc1c(-c2c(O)[nH]c3cc(Br)c([N+](=O)[O-])cc23)[nH]c2ccccc12` yielded an IC50 of 150 nM.
Still for that read-out and setting: to `O=C1C(c2c(O)[nH]c3cc(F)ccc23)=Nc2ccccc21` belongs 1000 nM.
As for `O=Nc1c(-c2c(O)[nH]c3cc(Cl)ccc23)[nH]c2ccccc12`, the IC50 in experiment [2] was determined as 100 nM; in experiment [3], 20 nM; in experiment [4], 650 nM.
On to `Cn1c(O)c(-c2[nH]c3ccccc3c2N=O)c2ccc(Br)cc21`, for which the figures for the IC50 in experiment [2], in experiment [3] and in experiment [4] were greater than 100000 nM, greater than 100000 nM and 92000 nM, respectively.
For the molecule `Cc1cc2c(C3=Nc4ccccc4C3=O)c(O)[nH]c2cc1Br`, the IC50 stood at 60000 nM in experiment [2], 25 nM in experiment [3] and 30000 nM in experiment [4].
With `O=C1C(c2c(O)[nH]c3ccc(Br)cc23)=Nc2ccccc21`, the IC50 in experiment [1] came to 55 nM.
Same read-out and setting: to `O=C1C(c2c(O)[nH]c3ccccc23)=Nc2ccc(Br)cc21` belongs 350 nM.
On the same count and under the same terms, to `O=C1C(c2c(O)[nH]c3ccc([N+](=O)[O-])cc23)=Nc2ccccc21` belongs 42 nM.
`CC(=O)O/N=C1/C(c2c(O)[nH]c3cc(Cl)ccc23)=Nc2ccccc21`: the IC50 in experiment [2] amounted to 200 nM; in experiment [3] it was 17 nM; in experiment [4], 30000 nM.
Taken in the same sequence, the figures for `O=Nc1c(-c2c(O)[nH]c3cc(F)ccc23)[nH]c2ccccc12` were 150 nM, 130 nM and 320 nM.
Taken in the same sequence, the figures for `O=C1C(c2c(O)[nH]c3cc(I)ccc23)=Nc2ccccc21` were 5300 nM, 55 nM and 1600 nM.
As for `Cn1c(O)c(C2=Nc3ccccc3C2=O)c2ccc(Br)cc21`, the IC50 in experiment [2], in experiment [3] and in experiment [4] was greater than 100000 nM throughout.
`C=Cc1ccc2c(C3=Nc4ccccc4C3=O)c(O)[nH]c2c1`: the results for the IC50 in experiment [2], in experiment [3] and in experiment [4] were 2400 nM, 240 nM and 4200 nM, respectively.
Consider `Cc1cc2c(-c3[nH]c4ccccc4c3N=O)c(O)[nH]c2cc1Br`, for which the midpoint of inhibition in experiment [2], the IC50, lay at 130 nM.
Take `O=C1C(c2c(O)[nH]c3cccc(Cl)c23)=Nc2ccccc21`: the results for the IC50 in experiment [2], in experiment [3] and in experiment [4] were 10000 nM, greater than 100000 nM and 10000 nM, respectively.
On to `O=C1C(c2c(O)[nH]c3ccc(Br)cc23)=Nc2ccc(Br)cc21`, for which the IC50 in experiment [1] came out at 250 nM.
In experiment [2], `CC(=O)O/N=C1/C(c2c(O)[nH]c3ccccc23)=Nc2ccccc21` returned an IC50 of 700 nM.
`O=C1C(c2c(O)[nH]c3cc(Br)ccc23)=Nc2ccccc21` registered an IC50 in experiment [2] of 53000 nM.
The same measure, in the same setting: in the case of `O=Nc1c(-c2c(O)[nH]c3cc(I)ccc23)[nH]c2ccccc12` it was 300 nM; in that of `CC(=O)O/N=C1/C(c2c(O)[nH]c3cc(F)ccc23)=Nc2ccccc21`, 300 nM.
With `CC(=O)O/N=C1/C(c2c(O)[nH]c3cc(I)ccc23)=Nc2ccccc21`, the 50% inhibitory concentration (IC50) was found to be 1300 nM in experiment [2], 13 nM in experiment [3] and 2200 nM in experiment [4].
In experiment [4], `O=Nc1c(-c2c(O)[nH]c3ccccc23)[nH]c2cc(Br)ccc12` yielded an IC50 of 3000 nM.
In the case of `CO/N=C1/C(c2c(O)[nH]c3cc(Br)ccc23)=Nc2ccccc21`, the IC50 in experiment [2] came out at 2200 nM; in experiment [3], 30 nM; in experiment [4], 3700 nM.
`Cn1c(O)c(-c2[nH]c3ccccc3c2N=O)c2ccccc21`: the IC50 was greater than 100000 nM in experiment [2] and 73000 nM in experiment [4].
Take `O=C1C(c2c(O)[nH]c3ccc(Cl)cc23)=Nc2ccccc21`: the IC50 in experiment [1] worked out at 50 nM.
For the molecule `O=C1C(c2c(O)[nH]c3ccc(F)cc23)=Nc2ccccc21`, the IC50 in experiment [1] came to 78 nM.
Consider `O=C1C(c2c(O)[nH]c3cc(Cl)c(Cl)cc23)=Nc2ccccc21`, for which the half-maximal inhibitory concentration (IC50) in experiment [2] was 60000 nM; in experiment [3], 30 nM; in experiment [4] it was 45000 nM.
Taken in the same sequence, the figures for `O=C1C(c2c(O)[nH]c3ccccc23)=Nc2cc(Br)ccc21` were greater than 100000 nM, 22000 nM and greater than 100000 nM.
Taken in the same sequence, the figures for `O=C1C(c2c(O)[nH]c3cc(Br)c([N+](=O)[O-])cc23)=Nc2ccccc21` were greater than 100000 nM, 100 nM and greater than 100000 nM.
Taken in the same sequence, the figures for `C=Cc1ccc2c(C3=Nc4ccccc4/C3=N\OC(C)=O)c(O)[nH]c2c1` were 400 nM, 65 nM and 1600 nM.
As for `O=C1C(c2c(O)[nH]c3cc(Cl)ccc23)=Nc2ccccc21`, the IC50 in experiment [2] was greater than 100000 nM; in experiment [3], 140 nM; in experiment [4] it was greater than 100000 nM.
For `C=Cc1ccc2c(-c3[nH]c4ccccc4c3N=O)c(O)[nH]c2c1`, the figures for the IC50 in experiment [2], in experiment [3] and in experiment [4] were 420 nM, 60 nM and 1200 nM, respectively.
The like results for `CC(=O)O/N=C1/C(=C2/C(=O)Nc3cc(Br)c([N+](=O)[O-])cc32)Nc2ccccc21` were, in that order, 31000 nM, 6 nM and 11000 nM.
Regarding `CC(=O)O/N=C1/C(=C2/C(=O)Nc3cc(Br)c(C)cc32)Nc2ccccc21`, the IC50 in experiment [2] was 30000 nM; in experiment [3] it was 7 nM; in experiment [4] it was 31000 nM.
On to `Cn1c(O)c(C2=Nc3ccccc3C2=O)c2ccccc21`, for which the IC50 in experiment [2] and in experiment [4] was greater than 100000 nM in each case.
`O=Nc1c(-c2c(O)[nH]c3cc(Br)ccc23)[nH]c2cc(Br)ccc12`: the IC50 came out at 1300 nM in experiment [2], 120 nM in experiment [3] and 17000 nM in experiment [4].
The like results for `CC(=O)O/N=C1/C(=C2/C(=O)Nc3cc(Br)ccc32)Nc2ccccc21` [6-BROMOINDIRUBIN-3'-ACETOXIME] were, in that order, 2400 nM, 10 nM and 63000 nM.
The like results for `CC(=O)O/N=C1/C(=C2/C(=O)Nc3cc(Cl)c(Cl)cc32)Nc2ccccc21` [INDIRUBIN 1] were, in that order, 100 nM, 4 nM and 30000 nM.
